Results taken from ChEMBL document CHEMBL4613213, “Anibamine and Its Analogues: Potent Antiplasmodial Agents from Aniba citrifolia” (J Nat Prod, 2020).
Activity calls are given as the source filed them. The calls are words filed in the database; no cut-off is given here.

How the values were obtained:
[1] = test system: Plasmodium falciparum; experiment: Antiplasmodial activity against Plasmodium falciparum Dd2 assessed as reduction in parasite growth after 72 hrs by SYBR Green 1 staining based assay; assay type: functional, organism-based
How it was run: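 Dd2 cultures started at ring stage, 1% hematocrit and 1% parasitemia. Grown 72 h at 37 °C in 5% CO2/5% O2/90% N2 across increasing drug concentrations. Viability read by SYBR Green I DNA quantitation in lysis buffer. IC50 from nonlinear regression; mean of three independent determinations, each in triplicate, ± SEM.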

[2] = test system: Plasmodium falciparum; experiment: Antiplasmodial activity against Plasmodium falciparum Dd2 schizonts form infected in erythrocytes assessed as reduction in trophozoites formation at 1 uM after 48 hrs by Giemsa staining based light microscopic method; assay type: functional, organism-based
How it was run: (§1)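 Compound added at schizont stage (40–42 post-invasion). Morphology assessed on Giemsa-stained thin blood smears at 6, 24 and 48 h of treatment and compared with untreated controls. Two or more independent experiments.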

[3] = test system: Plasmodium falciparum; experiment: Antiplasmodial activity against Plasmodium falciparum Dd2 schizonts form infected in erythrocytes assessed as reduction in reinvasion at 1 uM after 6 hrs by Giemsa staining based light microscopic method; assay type: functional, organism-based; how it was run: as §1
[4] = Hemolytic activity in human RBC; assay type: cell-based, Erythrocyte; settings: human red blood cells (erythrocytes)
[5] = test system: Plasmodium falciparum; experiment: Antiplasmodial activity against Plasmodium falciparum Dd2 schizonts form infected in erythrocytes assessed as morphological defects formation at 1 uM after 48 hrs by Giemsa staining based light microscopic method; assay type: functional, organism-based; how it was run: as §1
[6] = test system: Plasmodium falciparum; experiment: Antiplasmodial activity against Plasmodium falciparum Dd2 schizonts form infected in erythrocytes assessed as reduction in ring stage formation at 1 uM after 6 hrs by Giemsa staining based light microscopic method; assay type: functional, organism-based; how it was run: as §1
[7] = test system: Plasmodium falciparum; experiment: Antiplasmodial activity against Plasmodium falciparum Dd2 schizonts form infected in erythrocytes assessed as reduction in parasite growth at 1 uM after 6 hrs by Giemsa staining based light microscopic method; assay type: functional, organism-based; how it was run: as §1
[8] = test system: A2780; experiment: Cytotoxicity against human A2780 cells assessed as reduction in cell viability after 2 days by AlamarBlue assay; assay type: ADME, cell-based; settings: A2780, 48 h
[9] = test system: Plasmodium falciparum; experiment: Antiplasmodial activity against Plasmodium falciparum Dd2 schizonts form infected in erythrocytes assessed as reduction in parasite growth at 0.5 uM after 6 hrs by Giemsa staining based light microscopic method; assay type: functional, organism-based; how it was run: as §1
[10] = test system: Plasmodium falciparum; experiment: Antiplasmodial activity against Plasmodium falciparum Dd2 ring stage form infected in erythrocytes assessed as reduction in parasite growth at 0.5 uM after 6 to 72 hrs by Giemsa staining based light microscopic method; assay type: functional, organism-based
How it was run: (§2)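 Compound added at ring stage (2–4 h post-invasion). Development followed on Giemsa-stained thin blood smears after 6, 24, 48 and 72 h of treatment and compared with untreated controls. Two or more independent experiments.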

[11] = test system: Plasmodium falciparum; experiment: Antiplasmodial activity against Plasmodium falciparum Dd2 ring stage form infected in erythrocytes assessed as reduction in reinvasion at 0.5 uM after 48 to 72 hrs by Giemsa staining based light microscopic method; assay type: functional, organism-based; how it was run: as §2
[12] = test system: Plasmodium falciparum; experiment: Antiplasmodial activity against Plasmodium falciparum Dd2 schizonts form infected in erythrocytes assessed as reduction in ring stage formation at 0.5 uM after 6 hrs by Giemsa staining based light microscopic method; assay type: functional, organism-based; how it was run: as §1
[13] = test system: Plasmodium falciparum; experiment: Antiplasmodial activity against Plasmodium falciparum Dd2 schizonts form infected in erythrocytes assessed as reduction in reinvasion at 0.5 uM after 6 hrs by Giemsa staining based light microscopic method; assay type: functional, organism-based; how it was run: as §1
[14] = Plasmodium falciparum, Dd2, 72 h, read-out: IC50

CCCCCCCC/C=C\c1c(C)nc(CCCOC)c(/C=C\CCCCCCCC)c1C
IC50 [1, 14]: 19.3 µM

CCCCCCCC/C=C/c1c(C)nc(CCCOC)c(/C=C/CCCCCCCC)c1C
IC50 [1, 14]: > 20 µM

CCCCCCCC/C=C/c1c(C)c(/C=C/CCCCCCCC)c2[n+](c1C)CCCC2
IC50 [1, 14]: 0.061 µM | Activity [2]: Active | Activity [3]: inactive | HC50 [4]: > 58 µM | Activity [5]: Active | Activity [6]: inactive | Activity [7]: inactive

CCCCCCCC/C=C/c1c(C)cc(CCCOC)nc1C
IC50 [1, 14]: 6.7 µM

C[C@@H]1CC[C@H]2[C@@H](C)C(=O)O[C@@H]3O[C@@]4(C)CC[C@@H]1[C@]32OO4 [ARTEMISININ]
IC50 [1, 14]: 0.0065 µM

CCCCCCCC/C=C\c1c(C)c(/C=C\CCCCCCCC)c2[n+](c1C)CCC2 [AANIBAMINE]
IC50 ([1]; read-out: IC50): 0.11 µM | HC50 [4]: > 58 µM

CCCCCCCCCCc1c(C)cc(C)nc1C
IC50 [1, 14]: > 20 µM

C=CCc1c(O)c(OC)cc2c1O[C@H](c1ccc3c(c1)OCO3)[C@H]2C
IC50 [1, 14]: 30 µM | IC50 [8]: 10 to 35 µM

CCCCCCCC/C=C\c1c(C)cc(C)nc1C
IC50 [1, 14]: > 20 µM

CCCCCCCC/C=C\c1c(C)nc(C)c(/C=C\CCCCCCCC)c1C
IC50 [1, 14]: > 20 µM

C=CCOc1cc2c(cc1OC)[C@H](C)[C@@H](c1ccc3c(c1)OCO3)O2
IC50 [1, 14]: 30 µM | IC50 [8]: 10 to 50 µM

CCCCCCCC/C=C\c1c(CCCOC)nc(C)c(/C=C/CCCCCCCC)c1C
IC50 [1, 14]: > 20 µM

C=CC[C@@]12C=C(OC)C(=O)C=C1O[C@H](c1ccc3c(c1)OCO3)[C@H]2C
IC50 [1, 14]: > 30 µM | IC50 [8]: 10 to 50 µM

CCCCCCCC/C=C/c1c(C)nc(C)c(/C=C/CCCCCCCC)c1C
IC50 [1, 14]: > 20 µM

CCCCCCCC/C=C/c1c(C)cc(C)[n+]2c1CCC2
Activity [9]: inactive | IC50 [1, 14]: 0.058 µM | Activity [10]: inactive | Activity [11]: inactive | Activity [12]: inactive | Activity [13]: inactive

CCCCCCCC/C=C/c1c(C)cc(C)nc1CCCOC
IC50 [1, 14]: > 20 µM

CCCCCCCCCCc1c(C)cc(C)[n+]2c1CCC2
Activity [9]: inactive | IC50 [1, 14]: 0.06 µM | Activity [10]: inactive | Activity [11]: inactive | Activity [12]: inactive | Activity [13]: inactive

CCCCCCCCCCc1c(C)nc(C)c(CCCCCCCCCC)c1C
IC50 [1, 14]: > 20 µM

C=CC[C@@]1(OC)C=C2C(=CC1=O)O[C@H](c1ccc3c(c1)OCO3)[C@H]2C
IC50 [1]: Not Active | IC50 [8]: 10 to 50 µM

C=CC[C@@]12C=C(OC)C(=O)[C@@H]([C@H](c3ccc4c(c3)OCO4)[C@H]1C)[C@H]2O
IC50 [1]: Not Active | IC50 [8]: 10 to 50 µM

CCCCCCCCCCc1c(C)cc(C)nc1CCCOC
IC50 [1, 14]: > 20 µM
